The source made the active and inactive calls. The calls are words filed in the database; no cut-off is given here.
What was measured:
Mus musculus [1] = experiment: Anticonvulsant activity in F1 albino mouse assessed as protection against subcutaneous pentylenetetrazole-induced seizures at 300 mg/kg, ip after 0.5 hrs; format: functional, organism-based; parameters: dose 300 mg/kg
How it was run: (§1)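 Male albino F-1 mice (18–25 g), groups of 1–5 (rotorod 2–8). Compound given ip as a suspension in 0.5% methylcellulose at 30, 100 and 300 mg/kg. Seizures by maximal electroshock or subcutaneous pentylenetetrazole; neurotoxicity by rotorod. Read at 0.5 and 4 h, with some at 0.25, 1 and 2 h. Value is the minimum active dose, with protected (or toxic)/tested animals.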

Mus musculus [2] = experiment: Anticonvulsant activity in F1 albino mouse assessed as protection against maximal electroshock-induced seizures at 300 mg/kg, ip after 0.5 hrs; format: functional, organism-based; parameters: dose 300 mg/kg; how it was run: as §1
Mus musculus [3] = experiment: Anticonvulsant activity in F1 albino mouse assessed as protection against maximal electroshock-induced seizures at 300 mg/kg, ip after 0.25 hrs; format: functional, organism-based; parameters: dose 300 mg/kg; how it was run: as §1
Mus musculus [4] = experiment: Neurotoxicity in F1 albino mouse assessed as minimal motor impairment at 300 mg/kg, ip after 4 hrs by rotorod test; format: toxicity, organism-based; parameters: dose 300 mg/kg, route intraperitoneal; conditions: in vivo; how it was run: as §1
Mus musculus [5] = experiment: Neurotoxicity in F1 albino mouse assessed as minimal motor impairment at 300 mg/kg, ip after 1 hr by rotorod test; format: toxicity, organism-based; parameters: dose 300 mg/kg, route intraperitoneal; conditions: in vivo; how it was run: as §1
Rattus norvegicus = species on record: Rattus norvegicus; experiment: Selectivity ratio of Ki for adenosine A1 receptor in rat brain cortical membrane to Ki for adenosine A2A receptor in rat brain striatal membrane; format: cell membranes
How it was run: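 Ki ratios from radioligand competition binding. Rat A1 used brain cortical membranes and rat A2A used brain striatal membranes. Human A1 and A2A used membranes of CHO cells expressing the receptors. A1 radioligand [³H]CCPA; A2A radioligand [³H]MSX-2. Potent compounds were tested at 6–7 concentrations spanning 3 orders of magnitude.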

Mus musculus [6] = experiment: Neurotoxicity in F1 albino mouse assessed as minimal motor impairment at 300 mg/kg, ip after 0.5 hrs by rotorod test; format: toxicity, organism-based; parameters: dose 300 mg/kg, route intraperitoneal; conditions: in vivo; how it was run: as §1
Mus musculus [7] = experiment: Anticonvulsant activity in F1 albino mouse assessed as protection against subcutaneous pentylenetetrazole-induced seizures at 300 mg/kg, ip after 0.25 hrs; format: functional, organism-based; parameters: dose 300 mg/kg; how it was run: as §1
[8] = target: T1, Adenosine receptor A1 (Rattus norvegicus) (UniProt P25099); experiment: Displacement of [3H]CCPA from adenosine A1 receptor in rat brain cortical membrane at 25 uM; format: cell membranes
T1 sequence (whole entry): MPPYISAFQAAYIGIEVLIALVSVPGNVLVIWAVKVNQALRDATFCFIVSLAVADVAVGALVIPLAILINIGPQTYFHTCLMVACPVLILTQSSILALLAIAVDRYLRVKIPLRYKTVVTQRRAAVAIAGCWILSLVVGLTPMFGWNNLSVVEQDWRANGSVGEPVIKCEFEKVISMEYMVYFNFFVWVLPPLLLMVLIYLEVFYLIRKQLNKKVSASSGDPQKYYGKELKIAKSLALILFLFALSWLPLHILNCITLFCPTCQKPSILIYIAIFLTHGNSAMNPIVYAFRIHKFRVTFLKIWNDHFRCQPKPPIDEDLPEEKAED

Adenosine receptor A2a = Adenosine receptor A2a (Rattus norvegicus, UniProt P30543); experiment: Displacement of [3H]MSX-2 from adenosine A2A receptor in rat brain striatal membrane; format: cell membranes
Adenosine receptor A2a, sequence (P30543 whole entry): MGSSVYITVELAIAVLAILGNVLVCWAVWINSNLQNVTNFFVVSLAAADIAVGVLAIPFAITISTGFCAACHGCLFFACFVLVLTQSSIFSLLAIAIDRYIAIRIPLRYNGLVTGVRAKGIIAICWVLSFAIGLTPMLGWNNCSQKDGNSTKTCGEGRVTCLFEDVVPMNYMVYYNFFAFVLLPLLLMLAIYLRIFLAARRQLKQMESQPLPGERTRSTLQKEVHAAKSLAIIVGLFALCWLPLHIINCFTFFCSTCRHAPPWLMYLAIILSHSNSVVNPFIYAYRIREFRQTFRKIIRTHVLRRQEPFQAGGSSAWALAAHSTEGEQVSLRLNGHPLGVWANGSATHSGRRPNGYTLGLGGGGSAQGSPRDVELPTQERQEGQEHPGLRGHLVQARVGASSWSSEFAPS

Mus musculus [9] = experiment: Anticonvulsant activity in F1 albino mouse assessed as protection against subcutaneous pentylenetetrazole-induced seizures at 300 mg/kg, ip after 1 hr; format: functional, organism-based; parameters: dose 300 mg/kg; how it was run: as §1
Mus musculus [10] = experiment: Anticonvulsant activity in F1 albino mouse assessed as protection against subcutaneous pentylenetetrazole-induced seizures at 300 mg/kg, ip after 4 hrs; format: functional, organism-based; parameters: dose 300 mg/kg; how it was run: as §1
Mus musculus [11] = experiment: Anticonvulsant activity in F1 albino mouse assessed as protection against maximal electroshock-induced seizures at 300 mg/kg, ip after 1 hr; format: functional, organism-based; parameters: dose 300 mg/kg; how it was run: as §1
Mus musculus [12] = experiment: Neurotoxicity in F1 albino mouse assessed as minimal motor impairment at 300 mg/kg, ip after 0.25 hrs by rotorod test; format: toxicity, organism-based; parameters: dose 300 mg/kg, route intraperitoneal; conditions: in vivo; how it was run: as §1
Adenosine receptor A1 = target: T2, Adenosine receptor A1 (Rattus norvegicus, UniProt P25099); experiment: Displacement of [3H]CCPA from adenosine A1 receptor in rat brain cortical membrane; format: cell membranes
T2 sequence (P25099 whole entry): T1 sequence (whole entry)

Mus musculus [13] = experiment: Anticonvulsant activity in F1 albino mouse assessed as protection against maximal electroshock-induced seizures at 300 mg/kg, ip after 4 hrs; format: functional, organism-based; parameters: dose 300 mg/kg; how it was run: as §1

Row | SMILES | Activity (Mus musculus [1]) | Activity (Mus musculus [2]) | Activity (Mus musculus [3]) | Activity (Mus musculus [4]) | Activity (Mus musculus [5]) | Ratio Ki (Rattus norvegicus) | Activity (Mus musculus [6]) | Activity (Mus musculus [7]) | inhibition [8] [%] | Ki (Adenosine receptor A2a) [µM] | Activity (Mus musculus [9]) | Activity (Mus musculus [10]) | Activity (Mus musculus [11]) | Activity (Mus musculus [12]) | Ki (Adenosine receptor A1) [µM] | Activity (Mus musculus [13])
1 | CC1CCCCC1N1CCCCn2c1nc1c2c(=O)n(C)c(=O)n1C (mixture of isomers) | Active | inactive | inactive | Non-toxic | Non-toxic | > 7 | Non-toxic | inactive | 27 | 3.46 | inactive | inactive | inactive | Non-toxic | > 25 | inactive
2 | C[C@H](C1CCCCC1)N1CCCn2c1nc1c2c(=O)n(C)c(=O)n1C | inactive | inactive | inactive | Non-toxic | Non-toxic | 6 | Non-toxic | inactive | – | 1.3 | inactive | inactive | inactive | Non-toxic | 7.89 | inactive
3 | Cn1c(=O)c2c(nc3n2CCCN3C2CC2)n(C)c1=O | inactive | inactive | inactive | Non-toxic | Non-toxic | 20 | Toxic | inactive | 43 | 1.24 | inactive | inactive | inactive | Non-toxic | ≥ 25 | inactive
4 | Cn1c(=O)c2c(nc3n2CCN3CCC2=CCCCC2)n(C)c1=O | inactive | inactive | inactive | Toxic | Non-toxic | 1 | Non-toxic | inactive | – | 2.02 | inactive | inactive | inactive | Non-toxic | 2.45 | inactive
5 | Cn1c(=O)c2c(nc3n2CCCCN3C2CCCC2)n(C)c1=O | inactive | inactive | inactive | Non-toxic | Non-toxic | 4 | Non-toxic | inactive | – | 1.38 | inactive | inactive | inactive | Non-toxic | 5.06 | inactive
6 | Cn1c(=O)c2c(nc3n2CCCCN3C2CCCCC2)n(C)c1=O | inactive | inactive | inactive | Non-toxic | Non-toxic | 1 | Non-toxic | inactive | – | 2.96 | inactive | inactive | inactive | Non-toxic | 2.13 | inactive
7 | CC(C1CCCCC1)N1CCCn2c1nc1c2c(=O)n(C)c(=O)n1C (racemic) | inactive | inactive | inactive | Non-toxic | Non-toxic | 6 | Non-toxic | inactive | – | 1.24 | inactive | inactive | inactive | Non-toxic | 7.58 | inactive
